Screening data (PubChem)
SUMO Mot1 rescue – yeast Mot1-301 growth rescue at high temperature, primary screen, SUMOylation pathway inhibitor project, S. cerevisiae, ATP luminescence, 38.5C; S. cerevisiae Mot1-301 growth rescue; percent above DMSO median, 100 means doubled; growth rescue, % at 18.8 µM; hit rate 1% among 320,000; AID 2716, 2010;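 active means every valid replicate shows activation above 250% relative to neutral control wells; inactive means the rest, any valid replicate at or below 250%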;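 further: OY570 slx delta 5 strain wells were the positive control but not used for scaling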
Cneo AK release – Cryptococcus neoformans cell lysis inducers, primary screen, AK release luminescence, single concentration. hit rate 0.2% among 360,000. C. neoformans lysis, adenylate kinase release luminescence, 4 h; normalised: neutral wells 0, clomiphene wells 100. AID 651654, 2012. lysis activity, % at 15 µM;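 active means mean lysis activity across replicates of at least 80%, whatever share of replicates individually reach that level; inactive means mean lysis activity below 80%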
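Assay system: Cryptococcus neoformans yeast cells / Dosing: single-point compound dose / Timing: 4 h at 37 °C static, read 1 h later / Measured by: luminescence of released adenylate kinase using an AK detection reagent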
rRNA inh HTS – reduced GFP signal of wild-type E. coli, primary screen, bacterial rRNA inhibitor project, GFP/RFP fluorescence, OD600, single point; E. coli WT GFP vs humanized-ribosome RFP mutants, 24 h; active compounds read low; DMSO median 0, no signal -100; GFP signal change (wild-type ribosome), % (no concentration beside the values); hit rate 1.6% among 350,000;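 active means significant combined selectivity score with lowered wild-type GFP, culture density cut under 30%, mutant RFP and density less affected; inactive means any of these conditions unmet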
PglD DTNB – C. jejuni PglD acetyltransferase inhibitors, primary screen, biochemical, DTNB colorimetric, single point | UDP-N-acetylbacillosamine N-acetyltransferase PglD (Campylobacter jejuni) | hit rate 0.098% among 360,000 | purified PglD enzyme, DTNB colorimetric CoA detection | inhibition, % at 12.5 µM | AID 602405, 2012; in the data active means inhibition above about 16%, passing the limit was not always enough
Yeast superoxide – reduction of superoxide in aged yeast, primary screen, HTS; AID 2690, 2010; hit rate 0.18% among 330,000; superoxide response (% of plate mean), % at 10 µM; S. cerevisiae aged cells, superoxide DHE fluorescence; active compounds read low;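 active means superoxide response under a set limit, about three screen SD below normal, cut at about 65% in these data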;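 further: yeast aged for seven days with compound at 30 °C before DHE staining; 100% = average MFI of all compound-treated wells on the plate with controls excluded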
* = called active by the depositor; nt = no result shown; ! = not confirmed by another sample. In the library only some 2.2% were active in any assay of this set; here they are far more common.

SMILES	SUMO Mot1 rescue	Cneo AK release	rRNA inh HTS	PglD DTNB	Yeast superoxide
CN1CCN(c2ccc(NC(=O)c3sc4ccccc4c3Cl)cc2)CC1	143	12	-25*	0	111
C[C@H](CO)N1C[C@H](C)[C@H](CN(C)CC2CC2)OCCCC[C@H](C)Oc2ccc(NC(=O)Nc3ccc4c(c3)OCO4)cc2C1=O	nt	2	nt	0	nt
Cc1cccc(N2C(=O)C(O)=C(C(=O)c3cccs3)C2c2ccc(C(C)C)cc2)n1 (stereo not given)	20	nt	-23*	nt	83
Cc1noc(C)c1NC(=O)Nc1cccc2c1O[C@@H](CN(C)C)[C@@H](C)CN([C@@H](C)CO)C2=O	nt	0	-6	1	nt
CCOc1cccc2sc(N(CCCN(C)C)C(=O)c3ccc(S(=O)(=O)N4CCCCCC4)cc3)nc12	-16	7	-24*	-1	92
COc1ccc(CNC(=O)C[C@H]2CC[C@@H]3[C@@H](COc4ccc(NC(=O)C5CC5)cc4C(=O)N3C)O2)cc1	nt	16	0	3	nt
C[C@H](CO)N1C[C@H](C)[C@H](CN(C)Cc2ccc(C(=O)O)cc2)Oc2ccc(NC(=O)CCN3CCOCC3)cc2C1=O	nt	1	0	9	nt
O=C(C[C@H]1C[C@H]2c3cc(NC(=O)c4cccnc4)ccc3O[C@H]2[C@@H](CO)O1)NCc1cccnc1	nt	-2	-2	-2	nt
CC(=O)Nc1cccc(-c2ccnc3c2CC(C(=O)Nc2ccc4c(c2)OCO4)O3)c1 (stereo not given)	nt	1	-22*	3	nt
CCOC(=O)N1CCN(c2c(F)cc3[nH]c(=S)[nH]c3c2Br)CC1	293	nt	nt	nt	102
COc1ccc(NC(=O)/C=C/c2ccccc2[N+](=O)[O-])c(OC)c1	7	nt	-23*	nt	98
COCCNC(=O)C[C@@H]1C[C@H]2c3cc(NC(=O)Nc4ccc(OC)cc4)ccc3O[C@H]2[C@H](CO)O1	nt	-4	2	3	nt
CC(=O)c1cc(Cl)ccc1OC(=O)c1ccco1	6	-1	nt	5	99
NC(=O)Cc1ccc(C(=O)c2ccc(Cl)cc2)s1	-26	0	-24*	-3	106
CC1CCN(S(=O)(=O)c2ccc(NC(=O)N3c4ccccc4Sc4ccccc43)cc2)CC1	-17	0	nt	4	96
COc1ccc(Nc2nc(C(=O)NCc3ccco3)cs2)cc1	-15	-24	-44*	1	106
COC(=O)[C@]12CCCCC=C1N(Cc1ccccc1)C(=O)[C@H](CC(=O)NCc1ccc(OC)c(OC)c1)C2	nt	nt	-20*	nt	nt
COc1cccc(C(=O)OCn2nnc3ccccc3c2=O)c1	-5	0	-22*	5	98
CCS(=O)(=O)NCC[C@@H]1CC[C@@H](NS(=O)(=O)c2cccc(F)c2)[C@@H](CO)O1	nt	98*	-1	0	nt
C[C@H]1CN([C@@H](C)CO)C(=O)c2cccc(NS(=O)(=O)c3cccs3)c2O[C@@H]1CN(C)Cc1ccc(C(=O)Nc2ccccc2N)cc1	nt	nt	0	nt	nt
COc1ccc(NC(=O)Nc2cccc3c2O[C@H](CN(C)S(=O)(=O)c2ccc(Cl)cc2)[C@H](C)CN([C@@H](C)CO)C3=O)cc1	nt	-8	-23*	0	nt
CN1N=C2c3ccccc3CCCC2C1c1ccc(F)cc1 (stereo not given)	4	nt	-40*	nt	106
Cn1c(SCc2cccc(Br)c2)nnc1-c1ccccn1	21	0	-35*	-17	96
CCCC#Cc1ccc2c(c1)O[C@@H](CN(C)Cc1ccncc1)[C@H](C)CN([C@@H](C)CO)S2(=O)=O	nt	-16	-42	-2	nt
O=C(Nc1ccc2ccccc2n1)c1ccccc1Cl	-7	-3	-9	-15	117
SMILES	SUMO Mot1 rescue	Cneo AK release	rRNA inh HTS	PglD DTNB	Yeast superoxide
C[C@@H]1CN([C@H](C)CO)S(=O)(=O)c2ccc(C#CC3CC3)cc2O[C@@H]1CN(C)C(=O)CN(C)C	nt	-3	5	-1	nt
CC(C)NC(=O)N(C)C[C@H]1Oc2ccc(NC(=O)C3CCCCC3)cc2CC(=O)N([C@H](C)CO)C[C@@H]1C	nt	4	1	0	nt
CC(/C=C1\SC(=S)N(C(C(=O)O)c2ccccc2)C1=O)=C\c1ccccc1 (stereo not given)	-15	nt	-27*	nt	106
CCOC(=O)c1c(N)sc(C(=O)Nc2ccccc2F)c1C	-3	-8	-26*	1	94
CN(C)S(=O)(=O)c1ccc(N2CCOCC2)c(C(=O)NCc2ccc3c(c2)OCO3)c1	-11	2	nt	-4	62*
C[C@@H]1CN([C@H](C)CO)C(=O)c2cccc(NC(=O)c3ccncc3)c2O[C@H]1CN(C)C(=O)Nc1ccc(C(F)(F)F)cc1	nt	82*	-3	-4	nt
CCN(CC(=O)Nc1ccccc1-c1ccccc1)Cc1nc2ccccc2c(=O)[nH]1	-6	3	-25*	5	97
Cc1ccccc1C(=O)NNC(=S)NC(=O)c1cccnc1	0	0	-24	-6	107
Cc1ccc(S(=O)(=O)Nc2ccc3c(c2)CC(=O)N([C@@H](C)CO)C[C@H](C)[C@@H](CN(C)Cc2ccc4c(c2)OCO4)O3)cc1	nt	0	-55	1	nt
Cc1ccc(NS(=O)(=O)c2c(C(=O)N3CCCCCC3)c(C)n(C)c2C)c(Cl)c1	73	19	-1	-3	93
CC(=O)Nc1ccc(/C(C)=N/NC(=O)c2ccc(COc3ccccc3Cl)o2)cc1	-9	2	-30*	7	102
C[C@H]1CN([C@@H](C)CO)C(=O)c2cc(C#Cc3ccncc3)cnc2O[C@H]1CN(C)C(=O)c1ccccc1F	nt	-4	-1	-1	nt
O=C(COc1ccc(Cl)cc1Cl)N/N=C/CCc1ccccc1	-6	2	nt	0	102
CC1CCc2nc3ccccc3c(C(=O)OCC(=O)NC3CCS(=O)(=O)C3)c2C1 (stereo not given)	11	nt	-29*	nt	104
COCCNC(=O)c1ccccc1NS(=O)(=O)c1ccc(Br)s1	17	-6	nt	-24	106
COc1cccc(C(=O)NCCN2C(=O)S/C(=C/c3cccs3)C2=O)c1OC	0	nt	-39*	nt	101
O=c1[nH]cnc2c1c(-c1ccccc1)cn2-c1ccccc1	70	-3	-31*	-2	155
C[C@H](CO)N1C[C@H](C)[C@H](CN(C)C(=O)Nc2cccc3ccccc23)Oc2ccc(NC(=O)CCCCCC(=O)Nc3ccccc3N)cc2CC1=O	nt	-3	-2	-2	nt
COc1ccccc1/C=C/C(=O)c1ccccc1	85	nt	-1	nt	99
